Source: PubChem BioAssay AID493016 (Southern Research Specialized Biocontainment Screening …, 2011)
Activity calls are given as the source filed them.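 How the source made its calls: active means compounds blocking at least half of virus-caused cell death at some tested dose; inactive means the rest.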

system: HEp-2 RSV Long CPE inhibition, luminescence; assay: RSV cytopathic effect inhibition, dose response, cell-based, HEp-2, RSV Long, synthesized compounds, set 4 (AID 493016)
In short: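 Material: HEp-2 human cells infected with respiratory syncytial virus strain Long; Probe or stimulus: RSV Long infection at multiplicity of infection 0.45; Dosing: Eight-point twofold series, 50 to 0.39 µM final, 0.5% DMSO; Incubation: six-day compound and virus exposure at 37 °C; Detection: luminescent CPE signal; Replication: triplicate wells per compound concentration.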

Row | IC50 | SMILES
1 | > 50 µM (inactive) | O=C([C@@H]1CCCN1S(=O)(=O)c1cccc2cccnc12)N1CCc2ccccc21
2 | > 50 µM (inactive) | Cc1ccc(NC(=O)[C@@H]2CCCN2S(=O)(=O)c2cccc3cccnc23)c(C)n1
3 | 10.9 µM | CC(C)c1ccccc1NC(=O)[C@@H]1CCCN1S(=O)(=O)c1cccc2cccnc12
4 | > 50 µM (inactive) | Cc1ccc2c(c1)CCN2C(=O)[C@@H]1CCCN1S(=O)(=O)c1cccc2cccnc12
5 | 3.1 µM | COc1ccccc1CNC(=O)C1CCN(S(=O)(=O)c2cccc3nonc23)CC1
6 | > 50 µM (inactive) | O=C(Nc1ccccc1)[C@@H]1CCCN1S(=O)(=O)c1cccc2cccnc12
